{
  "source": "ChEMBL document CHEMBL1764996",
  "about": "“Synthesis and separation of the enantiomers of the neuropeptide S receptor antagonist (9R/S)-3-oxo-1,1-diphenyl-tetrahydro-oxazolo[3,4-a]pyrazine-7-carboxylic acid 4-fluoro-benzylamide (SHA 68)” (J Med Chem, 2011)",
  "assay_type_in_all_cases": "functional, cell-based",
  "key": {"[1]": {"molecular_target": "T1, Neuropeptide S receptor (Mus musculus) (UniProt Q8BZP8)", "T1 sequence (whole entry)": "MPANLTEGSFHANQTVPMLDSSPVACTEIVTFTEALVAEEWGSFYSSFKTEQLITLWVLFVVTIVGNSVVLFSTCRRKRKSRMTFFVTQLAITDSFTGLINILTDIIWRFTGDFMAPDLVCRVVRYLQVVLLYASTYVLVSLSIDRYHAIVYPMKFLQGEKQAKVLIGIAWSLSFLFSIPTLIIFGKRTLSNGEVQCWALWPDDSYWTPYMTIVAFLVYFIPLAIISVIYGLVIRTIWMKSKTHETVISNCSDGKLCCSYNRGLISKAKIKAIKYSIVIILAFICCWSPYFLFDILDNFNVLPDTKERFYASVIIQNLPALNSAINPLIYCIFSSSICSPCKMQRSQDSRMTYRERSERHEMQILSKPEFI", "assay": "Agonist activity at mouse NPSR expressed in HEK293 cells assessed as induction of calcium mobilization at up to 10 uM after 30 mins", "summary_of_the_method": "(§1)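 HEK293 lines stably expressing human NPSR Ile107 or murine NPSR were grown in DMEM with 10% FBS, 2 mM L-glutamine and hygromycin B (100 mg/L) at 37 °C, 5% CO2. Cells were plated on poly-D-lysine wells and loaded with Fluo-4 AM (3 µM), probenecid 2.5 mM and 0.01% pluronic for 30 min at 37 °C. They were then read in HBSS/20 mM HEPES with probenecid and Brilliant Black on a FlexStation at 37 °C. Peak fluorescence change was taken as % baseline and fitted logistically for potency and maximal effect. Data are mean ± sem, n≥4 in duplicate.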"}, "[2]": {"molecular_target": "T1, Neuropeptide S receptor (Mus musculus)", "assay": "Agonist activity at mouse NPSR expressed in HEK293 cells assessed as induction of calcium mobilization after 30 mins relative to control", "summary_of_the_method": "as §1"}, "[3]": {"molecular_target": "T1, Neuropeptide S receptor (Mus musculus)", "assay": "(§2) Agonist activity at mouse NPSR expressed in HEK293 cells assessed as induction of calcium mobilization after 30 mins", "summary_of_the_method": "as §1"}, "Neuropeptide S receptor [4]": {"molecular_target": "T2, Neuropeptide S receptor (Mus musculus, UniProt Q8BZP8)", "T2 sequence (Q8BZP8 whole entry)": "T1 sequence (whole entry)", "assay": "as §2", "summary_of_the_method": "as §1"}, "[5]": {"molecular_target": "T3, Neuropeptide S receptor (Homo sapiens) (UniProt Q6W5P4)", "T3 sequence (whole entry)": "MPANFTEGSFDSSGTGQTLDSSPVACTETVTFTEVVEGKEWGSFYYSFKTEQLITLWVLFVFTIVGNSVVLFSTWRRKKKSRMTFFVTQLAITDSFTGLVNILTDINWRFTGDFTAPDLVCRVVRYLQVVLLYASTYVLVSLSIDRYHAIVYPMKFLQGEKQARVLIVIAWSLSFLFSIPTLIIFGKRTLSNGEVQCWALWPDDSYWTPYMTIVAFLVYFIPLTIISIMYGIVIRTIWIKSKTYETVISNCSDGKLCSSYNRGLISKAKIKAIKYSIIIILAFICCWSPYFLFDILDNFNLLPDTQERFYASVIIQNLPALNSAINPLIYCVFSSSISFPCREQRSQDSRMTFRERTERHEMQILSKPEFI", "assay": "Agonist activity at human NPSR Asn107 expressed in HEK293 cells assessed as induction of calcium mobilization after 30 mins relative to control", "summary_of_the_method": "(§3)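 HEK293 cells stably expressing human NPSR Asn107 were kept in DMEM with 10% FBS, 2 mM glutamine and zeocin (100 mg/L) at 37 °C, 5% CO2. Cells were seeded on poly-D-lysine plates and loaded next day with 3 µM Fluo-4 AM, 2.5 mM probenecid and 0.01% pluronic acid for 30 min at 37 °C. Assay buffer was HBSS with 20 mM HEPES, 2.5 mM probenecid and 500 µM Brilliant Black. Fluorescence was read on a FlexStation at 37 °C. Response was the maximal fluorescence change as % of baseline. Potency and maximal effect came from nonlinear regression, with mean ± sem of ≥4 experiments in duplicate.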"}, "[6]": {"molecular_target": "T3, Neuropeptide S receptor (Homo sapiens)", "assay": "Agonist activity at human NPSR Ile107 expressed in HEK293 cells assessed as induction of calcium mobilization after 30 mins relative to control", "summary_of_the_method": "as §1"}, "Neuropeptide S receptor [7]": {"molecular_target": "T4, Neuropeptide S receptor (Homo sapiens, UniProt Q6W5P4)", "assay": "(§4) Agonist activity at human NPSR Asn107 expressed in HEK293 cells assessed as induction of calcium mobilization after 30 mins", "summary_of_the_method": "as §3"}, "[8]": {"molecular_target": "T3, Neuropeptide S receptor (Homo sapiens)", "assay": "as §4", "summary_of_the_method": "as §3"}, "Neuropeptide S receptor [9]": {"molecular_target": "T4, Neuropeptide S receptor", "assay": "(§5) Agonist activity at human NPSR Ile107 expressed in HEK293 cells assessed as induction of calcium mobilization after 30 mins", "summary_of_the_method": "as §1"}, "[10]": {"molecular_target": "T3, Neuropeptide S receptor (Homo sapiens)", "assay": "as §5", "summary_of_the_method": "as §1"}},
  "note": "The source made the active and inactive calls. The rule behind the calls is not given here.",
  "data": [
    {"compound": "O=C(NCc1ccc(F)cc1)N1CCN2C(=O)OC(c3ccccc3)(c3ccccc3)[C@@H]2C1", "values": [
      {"measurement": "Activity", "setting": "[1]", "value": "inactive"}
    ]},
    {"compound": "O=C(NCc1ccc(F)cc1)N1CCN2C(=O)OC(c3ccccc3)(c3ccccc3)[C@H]2C1", "values": [
      {"measurement": "Activity", "setting": "[1]", "value": "inactive"}
    ]},
    {"compound": "O=C(NCc1ccc(F)cc1)N1CCN2C(=O)OC(c3ccccc3)(c3ccccc3)C2C1", "note": "(single isomer, unassigned)", "values": [
      {"measurement": "Activity", "setting": "[1]", "value": "inactive"}
    ]},
    {"compound": "H-SFRNGVGSGAKKTSFRRAKQ-OH", "values": [
      {"measurement": "Emax", "setting": "[2]", "value": 250, "unit": "%"},
      {"measurement": "Activity", "setting": "[3]", "value": "Dose-dependent effect"},
      {"measurement": "EC50", "setting": "Neuropeptide S receptor [4]", "value": 1.07, "unit": "nM"}
    ]},
    {"compound": "H-SFRNGVGTGMKKTSFQRAKS-OH [NEUROPEPTIDE S]", "values": [
      {"measurement": "Emax", "setting": "[5]", "value": 316, "unit": "%"},
      {"measurement": "Emax", "setting": "[6]", "value": 333, "unit": "%"},
      {"measurement": "pEC50", "setting": "Neuropeptide S receptor [7]", "value": 9.07},
      {"measurement": "Activity", "setting": "[8]", "value": "Dose-dependent effect"},
      {"measurement": "pEC50", "setting": "Neuropeptide S receptor [9]", "value": 9.17},
      {"measurement": "Activity", "setting": "[10]", "value": "Dose-dependent effect"}
    ]}
  ]
}
